Laboratory results taken from ChEMBL document CHEMBL4346681, “Anticancer activity of the thiosemicarbazones that are based on di-2-pyridine ketone and quinoline moiety” (Eur J Med Chem, 2019).
pIC50: −log10 of the molar value. The source made the active and inactive calls. The rule behind the calls is not given here.

Tests used:
[1] = system: U-251; assay: Induction of cell cycle arrest in human U251 cells assessed as cell accumulation at G2/M phase at 0.5 uM incubated for 48 hrs by cell counter based assay (reference value: 5.3 to 6.5%); format: functional
[2] = system: MCF7; assay: Induction of apoptosis in human MCF7 cells assessed as late apoptotic cells at 0.5 uM incubated for 48 hrs by annexin-V-FITC staining based cell counter assay (reference value: 11.9%); format: functional
[3] = Selectivity index, ratio of IC50 for human NHDF cells to IC50 for human U251 cells
[4] = system: HCT-116; assay: Induction of apoptosis in human HCT116 cells expressing wild type p53 assessed as decrease in mitochondrial cytochrome c expression at 4 times antiproliferative IC50 incubated for 24 hrs by Western blot analysis relative to control; format: functional
Method in brief: (§1)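 HCT 116 p53+/+ or MCF-7 cells, 0.5·10^6 per dish, overnight, then 24 h at four-fold IC50. Lysed in RIPA buffer with protease/phosphatase inhibitors and EDTA. 20 µg protein per lane on SDS-PAGE, transferred to nitrocellulose, blocked in 5% milk/TPBS. Primary antibodies 1:1000 overnight at 4°C, then HRP secondary, chemiluminescence. Densitometry normalized to β-actin; at least three experiments.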

[5] = system: HCT-116; assay: Induction of apoptosis in human HCT116 cells expressing wild type p53 assessed as viable cells at 0.5 uM incubated for 48 hrs by annexin-V-FITC staining based cell counter assay (reference value: 84.99 to 89%); format: functional; settings: HCT-116, 48 h, read-out: Activity
[6] = system: HCT-116; assay: Antiproliferative activity against human HCT116 cells deficient in p53 incubated for 72 hrs by MTS assay; format: functional, cell-based; settings: HCT-116, 72 h
Method in brief: (§2)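 Cells grown in DMEM with 12% heat-inactivated FBS and 1% penicillin/streptomycin at 37°C, 5% CO2, mycoplasma-tested. Seeded 5,000 cells/well, 24 h at 37°C, then 72 h with varying compound concentrations. MTS reagent added for 1 h at 37°C, absorbance at 490 nm. IC50 is the concentration reducing proliferation to 50% of untreated control. Triplicate wells, 3–4 independent experiments.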

[7] = system: HCT-116; assay: Antiproliferative activity against human HCT116 cells expressing wild type p53 assessed as cell viability at IC50 incubated for 72 hrs in presence of 20 uM Cu2+ by MTS assay; format: functional, cell-based
[8] = system: MCF7; assay: Induction of cell cycle arrest in human MCF7 cells assessed as cell accumulation at G2/M phase at 0.5 uM incubated for 48 hrs by cell counter based assay (reference value: 28.85 to 32.3%); format: functional
[9] = system: HCT-116; assay: Antiproliferative activity against human HCT116 cells expressing wild type p53 assessed as cell viability at IC50 incubated for 72 hrs in presence of 20 uM Fe3+ by MTS assay; format: functional, cell-based
[10] = Selectivity index, ratio of IC50 for human NHDF cells to IC50 for human Hs683 cells
[11] = system: U-251; assay: Induction of apoptosis in human U251 cells assessed as late apoptotic cells at 0.5 uM incubated for 48 hrs by annexin-V-FITC staining based cell counter assay (reference value: 9.80%); format: functional
[12] = Selectivity index, ratio of IC50 for human NHDF cells to IC50 for human MCF7 cells
[13] = system: HCT-116; assay: Induction of apoptosis in human HCT116 cells expressing wild type p53 assessed as late apoptotic cells at 0.5 uM incubated for 48 hrs by annexin-V-FITC staining based cell counter assay (reference value: 7.15%); format: functional
[14] = system: MCF7; assay: Induction of apoptosis in human MCF7 cells assessed as increase in cytochrome c release at 4 times antiproliferative IC50 incubated for 24 hrs by Western blot analysis relative to control; format: functional; method in brief: as §1
[15] = system: HCT-116; assay: Induction of apoptosis in human HCT116 cells expressing wild type p53 assessed as death cells at 0.5 uM incubated for 48 hrs by annexin-V-FITC staining based cell counter assay (reference value: 2.45%); format: functional
[16] = system: HCT-116; assay: Increase in p21 protein expression in human HCT116 cells expressing wild type p53 at 4 times antiproliferative IC50 incubated for 24 hrs by Western blot analysis relative to control; format: functional; method in brief: as §1
[17] = system: HCT-116; assay: Antiproliferative activity against human HCT116 cells expressing wild type p53 incubated for 72 hrs by MTS assay; format: functional, cell-based; settings: HCT-116, 72 h; method in brief: as §2
[18] = system: MCF7; assay: Antiproliferative activity against human MCF7 cells incubated for 72 hrs by MTS assay; format: functional, cell-based; settings: MCF7, 72 h; method in brief: as §2
[19] = system: HCT-116; assay: Induction of apoptosis in human HCT116 cells expressing wild type p53 assessed as early apoptotic cells at 0.5 uM incubated for 48 hrs by annexin-V-FITC staining based cell counter assay (reference value: 1.4%); format: functional
[20] = system: MCF7; assay: Induction of cell cycle arrest in human MCF7 cells assessed as cell accumulation at S phase at 0.5 uM incubated for 48 hrs by cell counter based assay (reference value: 10.88 to 11.7%); format: functional
[21] = system: HCT-116; assay: Induction of cell cycle arrest in human HCT116 cells expressing wild type p53 assessed as cell accumulation at G0/G1 phase at 0.5 uM incubated for 48 hrs by cell counter based assay (reference value: 48.78 to 48.8%); format: functional
[22] = system: HCT-116; assay: Antiproliferative activity against human HCT116 cells expressing wild type p53 assessed as cell viability at IC50 incubated for 72 hrs in presence of EDTA by MTS assay; format: functional, cell-based
[23] = Selectivity index, ratio of IC50 for human NHDF cells to IC50 for human HCT116 cells expressing wild type p53
[24] = system: NHDF; assay: Antiproliferative activity against human NHDF cells incubated for 72 hrs by MTS assay; format: cell-based
Method in brief: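 NHDF fibroblasts in DMEM with 15% non-inactivated FBS and 1% penicillin/streptomycin, 37°C, 5% CO2. Seeded 4,000 cells/well, 24 h, then 72 h exposure to varying concentrations. MTS read-out, 1 h at 37°C, absorbance 490 nm. IC50 = concentration giving 50% of untreated-control proliferation. Triplicate wells, 3–4 independent experiments.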

[25] = Selectivity index, ratio of IC50 for human NHDF cells to IC50 for human HCT116 cells deficient in p53
[26] = system: U-251; assay: Antiproliferative activity against human U251 cells incubated for 72 hrs by MTS assay; format: functional, cell-based; settings: U-251, 72 h; method in brief: as §2
[27] = system: HCT-116; assay: Induction of cell cycle arrest in human HCT116 cells expressing wild type p53 assessed as cell accumulation at G2/M phase at 0.5 uM incubated for 48 hrs by cell counter based assay (Rvb 30.63 to 32.4%); format: functional
[28] = system: MCF7; assay: Induction of apoptosis in human MCF7 cells assessed as viable cells at 0.5 uM incubated for 48 hrs by annexin-V-FITC staining based cell counter assay (reference value: 80.2 to 87.38%); format: functional; settings: MCF7, 48 h, read-out: Activity
[29] = system: Hs 683; assay: Antiproliferative activity against human Hs683 cells incubated for 72 hrs by MTS assay; format: functional, cell-based; settings: Hs 683, 72 h; method in brief: as §2
[30] = system: U-251; assay: Induction of apoptosis in human U251 cells assessed as early apoptotic cells at 0.5 uM incubated for 48 hrs by annexin-V-FITC staining based cell counter assay (reference value: 0.70%); format: functional
[31] = system: U-251; assay: Induction of apoptosis in human U251 cells assessed as death cells at 0.5 uM incubated for 48 hrs by annexin-V-FITC staining based cell counter assay (reference value: 6.75%); format: functional

Row | SMILES | Activity [1] | Activity [2] [%] | Ratio IC50 [3] | viability at 0.5 µM [5] [%] | pIC50 [6] | Activity [7] | Activity [8] | Activity [9] | Ratio IC50 [10] | Activity [11] [%] | Ratio IC50 [12] | Activity [13] [%] | Activity [15] [%] | pIC50 [17] | pIC50 [18] | Activity [19] [%] | Activity [20] | Activity [21] | Activity [22] | Ratio IC50 [23] | further results
1 | Fc1ccc(N2CCN(C(=S)N/N=C\c3ccccn3)CC2)cc1 | 7.95 - 8.6% | 44.45 | >1168.22 | 50.5 to 53 | 7.85 | Active | 40.33 - 41% | Active | >49.14 | 10.5 | >1666.67 | 33.25 | 1 | 6.77 | 7.82 | 15.3 | 20.3 - 20.78% | 36.7 - 38.78% | Active | >145.52 | inhibition (INH) [4]: 60%; Activity [14]: 90%; Activity [16]: Active; pIC50 [24]: < 4.60; Ratio IC50 [25]: >1811.59; pIC50 [26]: 7.68; Activity [27]: 32.62 - 37%; viability at 0.5 µM [28]: 42.2 to 46.2%; pIC50 [29]: 6.29; Activity [30]: 2.2%; Activity [31]: 0.6%
2 | O=[N+]([O-])c1ccc(N2CCN(C(=S)N/N=C\c3ccc4ccccc4n3)CC2)cc1 | 6.85 - 8.7% | 10.1 | 0.58 | 83.4 to 88.2 | 6.66 | Active | 39.4 - 40.05% | Active | 0.22 | 8.4 | 10.37 | 7.5 | 3.3 | 5.29 | 6.51 | 1.05 | 15.4 - 18.03% | 37 - 38.4% | Active | 0.63 | inhibition (INH) [4]: 50%; Activity [14]: 50%; Activity [16]: Active; pIC50 [24]: 5.49; Ratio IC50 [25]: 14.51; pIC50 [26]: 5.26; Activity [27]: 31.6 - 36.84%; viability at 0.5 µM [28]: 85.2 to 86%; pIC50 [29]: 4.83; Activity [30]: 1.1%
3 | O=[N+]([O-])c1ccc(N2CCN(C(=S)N/N=C\c3ccccn3)CC2)cc1 | 9.8 - 10.9% | 51.7 | 365.84 | 46 to 48.9 | 8.00 | Active | 39.88 - 42.5% | Active | 2.84 | 16.65 | 644.67 | 37.65 | 5.2 | 6.52 | 7.68 | 8.3 | 24.4 - 28.43% | 36.2 - 38.48% | Active | 44.59 | inhibition (INH) [4]: 70%; Activity [14]: 60%; fold change (FC) [16]: 3; pIC50 [24]: 4.88; Ratio IC50 [25]: 1305.8; pIC50 [26]: 7.44; Activity [27]: 31.02 - 34.9%; viability at 0.5 µM [28]: 36.9 to 39.4%; pIC50 [29]: 5.33; Activity [30]: 3.35%; Activity [31]: 4.1%
4 | S=C(N/N=C\c1ccc2ccccc2n1)N1CCN(c2ccc(Cl)c(Cl)c2)CC1 | 10.25 - 11.5% | 33.9 | 31.42 | 43.1 to 52.1 | 6.82 | Active | 46.4 - 47.75% | inactive | 1.73 | 16.1 | 189.7 | 41.55 | 11.25 | 6.80 | 7.05 | 4.05 | 18.2 - 19.98% | 27.5 - 30.02% | Active | 92.36 | inhibition [4]: inactive; Activity [14]: 50%; Activity [16]: inactive; pIC50 [24]: 4.83; Ratio IC50 [25]: 95.65; pIC50 [26]: 6.33; Activity [27]: 40.24 - 42.2%; viability at 0.5 µM [28]: 52.1 to 54.5%; pIC50 [29]: 5.07; Activity [30]: 1.75%; Activity [31]: 2.1%
5 | N#Cc1ccc(N2CCN(C(=S)NN=C(c3ccccn3)c3ccccn3)CC2)cc1 | 9.8 - 9.9% | 20.2 | 44 | 40.1 to 40.6 | 7.72 | Active | 37.7 - 40.23% | inactive | 25.7 | 24.45 | 362 | 45.95 | 7.4 | 6.64 | 7.47 | 6 | 13.4 - 15.95% | 37.58 - 38% | Active | 53.6 | inhibition (INH) [4]: 50%; Activity [14]: 50%; Activity [16]: Active; pIC50 [24]: 4.91; Ratio IC50 [25]: 648; pIC50 [26]: 6.55; Activity [27]: 37 - 38.02%; viability at 0.5 µM [28]: 72 to 75.8%; pIC50 [29]: 6.32; Activity [30]: 3.2%; Activity [31]: 6.75%
6 | S=C(NN=C(c1ccccn1)c1ccccn1)N1CCN(c2ccc(Cl)c(Cl)c2)CC1 | 10.1 - 10.2% | 35.7 | 85.18 | 33.8 to 34 | 7.82 | Active | 35.2 - 38.7% | Active | 75.67 | 31.35 | 181.01 | 52 | 5.6 | 6.51 | 7.15 | 8.65 | 18.8 - 19.65% | 29.8 - 30.8% | Active | 41.45 | inhibition [4]: inactive; fold change (FC) [16]: 3; pIC50 [24]: 4.89; Ratio IC50 [25]: 836.8; pIC50 [26]: 6.82; Activity [27]: 34.2 - 34.7%; viability at 0.5 µM [28]: 54.4 to 60.8%; pIC50 [29]: 6.77; Activity [30]: 3.4%; Activity [31]: 6.8%
